For assay [1], the target named is T1, Renin (Homo sapiens, UniProt P00797).
T1 sequence (P00797 whole entry): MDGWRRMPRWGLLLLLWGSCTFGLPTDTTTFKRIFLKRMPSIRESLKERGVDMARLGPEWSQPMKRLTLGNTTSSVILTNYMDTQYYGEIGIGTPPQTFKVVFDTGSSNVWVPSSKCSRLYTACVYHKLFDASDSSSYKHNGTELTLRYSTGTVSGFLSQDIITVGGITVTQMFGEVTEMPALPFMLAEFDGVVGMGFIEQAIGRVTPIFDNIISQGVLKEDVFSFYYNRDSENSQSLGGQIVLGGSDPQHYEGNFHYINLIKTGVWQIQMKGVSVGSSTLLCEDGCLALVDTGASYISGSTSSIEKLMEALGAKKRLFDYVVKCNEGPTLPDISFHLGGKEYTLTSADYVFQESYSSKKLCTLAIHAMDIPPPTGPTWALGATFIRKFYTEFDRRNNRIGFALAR
Description: Inhibition of human renin. In short, it runs like this:
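Purified human renal renin, 0.24 mGu, with pure human angiotensinogen (0.21 μM) at 37 °C in 0.135 M maleate pH 6.0 containing 3 mM EDTA, 1.4 mM PMSF, 0.44% BSA and 1% DMSO (final). At least three inhibitor concentrations bracketing the IC50 preincubated with enzyme 5 min, then 10.0 min reaction stopped by freezing. Angiotensin I read by RIA; IC50 by regression of percent inhibition.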

For assay [2], the target named is T2, Renin (Homo sapiens) (UniProt P00797).
T2 sequence (whole entry): T1 sequence (P00797 whole entry)
Description: Compound was evaluated for percent inhibition of renin at a concentration of 5e-8M at 60 min pre-incubation time. An outline of the steps:
(§1)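 Purified human renal renin with pure human angiotensinogen (0.21 μM final) in 0.135 M maleate buffer pH 6.0, 3 mM EDTA, 1.4 mM PMSF, 0.44% BSA, 1% DMSO. Inhibitor at one fixed concentration, preincubated with renin 5 or 60 min at 37 °C before substrate addition. Reaction then ran 10.0 min, stopped by freezing. Angiotensin I measured by radioimmunoassay; percent inhibition reported.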

Assay [3] has as its target T2, Renin (Homo sapiens). The assay can be described thus: Compound was evaluated for percent inhibition of renin at a concentration of 5e-8M at 5 min pre-incubation time. An outline of the steps:
as §1

Assay [4] has as its target T2, Renin (Homo sapiens). The assay can be described thus: Compound was evaluated for percent inhibition of renin at a concentration of 2.5*10e-8 M at 5 min pre-incubation time. In short, it runs like this:
as §1

Assay [5] addresses T2, Renin (Homo sapiens). Description: Compound was evaluated for percent inhibition of renin at a concentration of 2.5*10e-8 M at 60 min preincubation time. In short, it runs like this:
as §1

Assay [6] has as its target T2, Renin (Homo sapiens). Description: Compound was evaluated for percent inhibition of renin at a concentration of 1E-8M at 60 min pre-incubation time. In short, it runs like this:
as §1

Assay [7] concerns the target T2, Renin (Homo sapiens). Description: Compound was evaluated for percent inhibition of renin at a concentration of 1E-8M at 5 min pre-incubation time. An outline of the steps:
as §1

Assay [8] has as its target T2, Renin (Homo sapiens). The assay can be described thus: Compound was evaluated for percent inhibition of renin at a concentration of 4E-7M at 60 min pre-incubation time. In short, it runs like this: as §1
Assay [9] deals with T2, Renin (Homo sapiens). Description: Compound was evaluated for percent inhibition of renin at a concentration of 4E-7M at 5 min pre-incubation time. An outline of the steps:
as §1

Assay [10] deals with T2, Renin (Homo sapiens). The assay can be described thus: Compound was evaluated for percent inhibition of renin at a concentration of 5E-8 M at 5 min pre-incubation time. In short, it runs like this:
as §1

The target in assay [11] is T2, Renin (Homo sapiens). Description: Compound was evaluated for percent inhibition of renin at a concentration of 5E-8 M at 60 min pre-incubation time. In short, it runs like this: as §1

`C=C(C[C@H](O)[C@H](CC1CCCCC1)NC(=O)[C@H](Cc1c[nH]cn1)NC(=O)[C@H](Cc1ccccc1)NC(=O)OC(C)(C)C)C(=O)NCCC(C)C`: in assay [1], the IC50 (usually the concentration that inhibits the measured activity by half) was 1.5 nM.

With `CC(C)CNC(=O)[C@](O)(CCl)C[C@H](O)[C@H](CC1CCCCC1)NC(=O)[C@H](Cc1cnc[nH]1)NC(=O)[C@H](Cc1ccccc1)NC(=O)OC(C)(C)C`, in assay [1], the IC50 turned out to be 0.8 nM.

As for `CC(C)CCNC(=O)[C@](C)(O)C[C@H](O)[C@H](CC1CCCCC1)NC(=O)[C@H](Cc1c[nH]cn1)NC(=O)[C@H](Cc1ccccc1)NC(=O)OC(C)(C)C`, in [1], it took 50 nM to reach half-maximal inhibition (IC50).

In turn, `C=C(C[C@H](O)[C@H](CC1CCCCC1)NC(=O)[C@H](Cc1c[nH]cn1)NC(=O)[C@H](Cc1ccccc1)NC(=O)CC(C)(C)C)C(=O)NC` displayed an IC50 in assay [1] of 2 nM.

Compound `C=C(C[C@H](O)[C@H](CC1CCCCC1)NC(=O)[C@H](Cc1c[nH]cn1)NC(=O)[C@H](Cc1ccccc1)NC(C)=O)C(=O)NCCC(C)C` registered an IC50 in assay [1] of 4 nM.

In turn, `CC(C)CNC(=O)[C@@](O)(CCl)C[C@H](O)[C@H](CC1CCCCC1)NC(=O)[C@H](Cc1c[nH]cn1)NC(=O)[C@H](Cc1ccccc1)NC(=O)OC(C)(C)C` gave an IC50 in [1] of 20 nM.

In turn, `C=C(C[C@H](O)[C@H](CC1CCCCC1)NC(=O)[C@H](C)NC(=O)[C@H](Cc1ccccc1)NC(=O)OC(C)(C)C)C(=O)NC` came in with a half-inhibitory concentration (IC50) in [1] of 50 nM. Besides, the figures for the inhibition in assay [2] and in assay [3] were 37% and 44%, respectively.

With `C=C(C[C@H](O)[C@H](CC1CCCCC1)NC(=O)[C@H](C)NC(=O)[C@H](Cc1ccccc1)NC(=O)OC(C)(C)C)C(=O)NCC(C)C`, the concentration for half-maximal inhibition (IC50) in [1] was 10 nM.

The compound `C=C(C[C@H](O)[C@H](CC1CCCCC1)NC(=O)[C@H](Cc1c[nH]cn1)NC(=O)[C@H](Cc1ccccc1)NC(=O)OC(C)(C)C)C(=O)NCC(C)C` gave an IC50 in assay [1] of 2 nM.

With `CC(C)CCNC(=O)[C@@](C)(O)C[C@H](O)[C@H](CC1CCCCC1)NC(=O)[C@H](Cc1c[nH]cn1)NC(=O)[C@H](Cc1ccccc1)NC(=O)OC(C)(C)C`, half-maximal inhibition in assay [1] (IC50) was put at 5.5 nM.

`CC(C)CCNC(=O)C1(C[C@H](O)[C@H](CC2CCCCC2)NC(=O)[C@H](C)NC(=O)[C@H](Cc2ccccc2)NC(=O)OC(C)(C)C)CO1` (stereo partly drawn): the IC50 in assay [1] was 25 nM. Moreover, the inhibition (usually the drop in the measured response relative to a control, in per cent) was determined as 66% in [4] and 61% in assay [5].

Turning to `C=C(C[C@H](O)[C@H](CC1CCCCC1)NC(=O)[C@H](CC(C)C)NC(=O)[C@H](Cc1ccccc1)NC(=O)OCC)C(=O)NCC(C)(C)CN(C)C`, 10 nM corresponded to half-maximal inhibition in assay [1] (IC50).

With `CC(C)CNC(=O)[C@](O)(CN=[N+]=[N-])C[C@H](O)[C@H](CC1CCCCC1)NC(=O)[C@H](Cc1cnc[nH]1)NC(=O)[C@H](Cc1ccccc1)NC(=O)OC(C)(C)C`, the IC50 in assay [1] came out at 1 nM.

`C=C(C[C@H](O)[C@H](CC1CCCCC1)NC(=O)C(Cc1c[nH]cn1)NC(=O)C(C)(O)c1ccccc1)C(=O)NCCC(C)C` (stereo partly drawn) came in with a half-maximal inhibitory concentration (IC50) in assay [1] of 100 nM.

`C=C(C[C@H](O)[C@H](CC1CCCCC1)NC(=O)[C@H](Cc1ccccc1)NC(=O)[C@H](Cc1ccccc1)NC(=O)OC(C)(C)C)C(=O)NCC(C)(C)CN(C)C` registered a half-inhibitory concentration (IC50) in assay [1] of 8.5 nM.

As to `C=C(C[C@H](O)[C@H](CC1CCCCC1)NC(=O)[C@H](CC(C)C)NC(=O)[C@H](Cc1ccccc1)NC(=O)OCC)C(=O)NCC(C)C`, in [1], the IC50 turned out to be 5 nM.

For `C=C(C[C@H](O)[C@H](CC1CCCCC1)NC(=O)[C@H](C)NC(=O)[C@H](Cc1ccccc1)NC(=O)OC(C)(C)C)C(=O)NCCC(C)C`, the inhibition in [6] amounted to 31%; in assay [7], 38%. In assay [1], this compound showed an IC50 of 10 nM.

Turning to `C=C(C[C@H](O)[C@H](CC1CCCCC1)NC(=O)[C@H](C)NC(=O)[C@H](Cc1ccccc1)NC(=O)OC(C)(C)C)C(=O)NCCN(C)C`, the IC50 in assay [1] is 400 nM.

Regarding `C=C(C[C@H](O)[C@H](CC1CCCCC1)NC(=O)[C@H](CC(C)C)NC(=O)[C@H](Cc1ccccc1)NC(=O)OC(C)(C)C)C(=O)NCCC(C)C`, half-maximal inhibition in [1] (IC50) was put at 4 nM.

On to `C=C(C[C@H](O)[C@H](CC(C)C)NC(=O)[C@H](C)NC(=O)[C@H](Cc1ccccc1)NC(=O)OC(C)(C)C)C(=O)NCCC(C)C`, for which the midpoint of inhibition in assay [1], the IC50, lay at 200 nM.

`CC(C)CNC(=O)[C@](O)(CC(C)C)C[C@H](O)[C@H](CC1CCCCC1)NC(=O)[C@H](Cc1c[nH]cn1)NC(=O)[C@H](Cc1ccccc1)NC(=O)OC(C)(C)C`: half-maximal inhibition in assay [1] (IC50) required 30 nM.

`C=C(C[C@H](O)[C@H](CC(C)C)NC(=O)[C@H](C)NC(=O)[C@H](Cc1ccccc1)NC(=O)OC(C)(C)C)C(=O)NCC(C)C`: half-maximal inhibition in assay [1] (IC50) was put at 400 nM. Further, the inhibition was 43% in assay [8] and 48% in [9].

`CNC(=O)C1(C[C@H](O)[C@H](CC2CCCCC2)NC(=O)[C@H](C)NC(=O)[C@H](Cc2ccccc2)NC(=O)OC(C)(C)C)CO1` (stereo partly drawn): in assay [1], the IC50 turned out to be 40 nM.

As to `C=C(C[C@H](O)[C@H](CC1CCCCC1)NC(=O)[C@H](Cc1c[nH]cn1)NC(=O)[C@H](Cc1ccccc1)NC(=O)OCC)C(=O)NCCC(C)C`, the IC50 in [1] came to 3 nM.

On to `C=C(C[C@H](O)[C@H](CC1CCCCC1)NC(=O)[C@H](C)NC(=O)[C@H](Cc1ccccc1)NC(=O)OC(C)(C)C)C(=O)NCC(C)(C)CN(C)C`, for which 25 nM corresponded to half-maximal inhibition in [1] (IC50).

For `CC(C)CNC(=O)[C@@](O)(CN)C[C@H](O)[C@H](CC1CCCCC1)NC(=O)[C@H](Cc1cnc[nH]1)NC(=O)[C@H](Cc1ccccc1)NC(=O)OC(C)(C)C`, in assay [1], the IC50 worked out at 35 nM.

In turn, `C=C(C[C@H](O)[C@H](CC1CCCCC1)NC(=O)[C@H](C)NC(=O)[C@H](Cc1ccccc1)NC(=O)OC(C)(C)C)C(=O)NCCc1ccccc1` registered an IC50 in assay [1] of 150 nM.

On to `C=C(C[C@H](O)[C@H](CC1CCCCC1)NC(=O)[C@H](Cc1c[nH]cn1)NC(=O)[C@H](CO)NC(=O)OC(C)(C)C)C(=O)NCCC(C)C`, for which, in [1], the half-inhibitory concentration (IC50) worked out at 2000 nM.

Turning to `C=C(C[C@H](O)[C@H](CC1CCCCC1)NC(=O)[C@H](Cc1c[nH]cn1)NC(=O)[C@H](Cc1ccccc1)NC(=O)OC(C)(C)C)C(=O)NCC(C)(C)CN(C)C`, in [1], the IC50 is 5 nM.

For the compound `C=C(C[C@H](O)[C@H](CC1CCCCC1)NC(=O)[C@H](C)NC(=O)[C@H](Cc1ccccc1)NC(=O)OC(C)(C)C)C(=O)NCC1CCCCC1`, the IC50 in assay [1] amounted to 50 nM. Also, the figures for the inhibition in [10] and in assay [11] were 49% and 53%, respectively.

Regarding `CC(C)CNC(=O)[C@](O)(CN)C[C@H](O)[C@H](CC1CCCCC1)NC(=O)[C@H](Cc1c[nH]cn1)NC(=O)[C@H](Cc1ccccc1)NC(=O)OC(C)(C)C`, in assay [1], the concentration for half-maximal inhibition (IC50) was 15 nM.

As for `CC(C)CNC(=O)[C@@](O)(CN=[N+]=[N-])C[C@H](O)[C@H](CC1CCCCC1)NC(=O)[C@H](Cc1cnc[nH]1)NC(=O)[C@H](Cc1ccccc1)NC(=O)OC(C)(C)C`, the IC50 in assay [1] came out at 20 nM.

With `C=C(C[C@H](O)[C@H](CC(C)C)NC(=O)[C@H](C)NC(=O)[C@H](Cc1ccccc1)NC(=O)OC(C)(C)C)C(=O)N[C@H](O)CC(C)C`, the IC50 in [1] stood at 6000 nM.
